Laboratory results reported in paper PMC5024769 (Drug Design, Development and Therapy, 2016).
Entries after “also recorded” stand apart in the source; their conditions may differ. Blank lines part the entries; values can stand above or below the compound they belong to.

Tests used:
PPARγ [1] = target: T1, PPARγ (Homo sapiens, UniProt P37231); experiment: PPARγ binding assay performed by CEREP; conditions: single concentration 30 µM, rosiglitazone as positive control
T1 sequence (P37231 1-505): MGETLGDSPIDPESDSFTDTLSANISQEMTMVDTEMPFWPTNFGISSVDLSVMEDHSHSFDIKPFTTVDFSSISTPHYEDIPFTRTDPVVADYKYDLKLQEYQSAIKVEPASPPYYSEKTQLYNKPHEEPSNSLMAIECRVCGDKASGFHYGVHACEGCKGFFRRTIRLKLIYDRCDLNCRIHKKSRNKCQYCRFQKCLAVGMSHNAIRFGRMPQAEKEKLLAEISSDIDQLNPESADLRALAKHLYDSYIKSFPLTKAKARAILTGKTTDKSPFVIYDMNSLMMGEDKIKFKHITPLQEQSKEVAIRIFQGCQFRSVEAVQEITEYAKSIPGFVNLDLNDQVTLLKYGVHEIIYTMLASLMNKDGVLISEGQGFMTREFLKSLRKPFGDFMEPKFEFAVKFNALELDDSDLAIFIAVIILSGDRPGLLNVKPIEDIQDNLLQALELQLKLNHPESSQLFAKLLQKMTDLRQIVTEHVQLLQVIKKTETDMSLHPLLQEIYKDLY

[2] = In vitro stability in rat plasma; format: in vitro ADME; conditions: 60 minutes incubation with rat plasma
In short: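 Rat plasma was separated by centrifugation and diluted with pH 7.4 phosphate buffer to 80% final. Test compound (20 µM final) was incubated at 37°C for 60 min with agitation, then quenched with MeOH plus CH3CN. Analysis was by HPLC-UV at 254 nm, with acetonitrile–water gradient, mobile phase pH 7.0 (NH4OH) and methyl biphenyl-4-carboxylate internal standard (20 µM). Three independent experiments in duplicate.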

[3] = In vitro chemical stability in buffer at pH 2.0 and pH 7.4; format: physicochemical; conditions: pH 2.0, 20 µM, 37°C
In short: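 DMSO stocks (5–10 mM) were diluted into pH 2 buffer (0.2 M KCl/0.2 M HCl) or pH 7.4 dibasic phosphate buffer, giving 20 µM test compound. Samples were held in a 37°C water bath with vigorous stirring for 0, 30, 60 and 120 min. Acid samples were then neutralised with pH 8.4 phosphate buffer. % remaining = peak area at each time / area at 0 min × 100. At least two experiments in triplicate.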

[4] = test system: diabetic rats (Rattus norvegicus); experiment: Thermal hyperalgesia; format: in vivo; conditions: STZ diabetic rats
In short: (§1)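 Male Wistar rats (180–220 g) were made diabetic by single iv STZ 60 mg·kg−1 (glycemia >300 mg/dL). Thermal hyperalgesia was scored as paw withdrawal latency to radiant heat on the hind paw (plantar meter). Mechanical allodynia was scored as paw withdrawal threshold to pressure (digital analgesiometer). Readings were taken before and 4 weeks after induction, then 3 and 7 days into daily test compound 50 mg·kg−1 ip (DMSO vehicle). n=5/group; mean ± SEM; two-way ANOVA.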

[5] = test system: diabetic rats (Rattus norvegicus); experiment: Blood glucose during 7 days' treatment of STZ diabetic rats; format: in vivo; conditions: 50 mg/kg once a day for 7 days
In short: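 Male Wistar rats (180–220 g) were made diabetic by single iv STZ (60 mg·kg−1, citrate buffer pH 4.5); after 4 weeks, those with glycemia >300 mg/dL were used. They received test compound 50 mg·kg−1 ip once daily for 7 days, with DMSO as vehicle. Plasma glucose was measured before treatment and on days 3 and 7.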

[6] = test system: diabetic rats (Rattus norvegicus); experiment: Blood glucose after a single dose in diabetes model induced by STZ; format: in vivo; conditions: for Blood glucose after single dose / Hypoglycemic activity (in words) / Blood glucose before single dose: STZ diabetic rats; for Blood glucose after single dose / Hypoglycemic activity (in words): 20 mg·kg−1 ip, single dose; for Blood glucose before single dose: value before treatment (time control)
In short: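 Diabetes was induced in rats by single iv STZ (60 mg·kg−1 in citrate buffer, pH 4.5). After 4 weeks, male Wistar rats (180–220 g) with glycemia >300 mg/dL were used. Groups were non-diabetic, diabetic plus DMSO vehicle, and diabetic plus test compound (single 20 mg·kg−1 ip dose). Plasma glucose was read by glucometer at 0, 30, 60, 120 and 180 min. n=7/group; mean ± SEM; Student's t-test versus time control.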

[7] = test system: diabetic rats (Rattus norvegicus); experiment: Mechanical allodynia; format: in vivo; conditions: STZ diabetic rats
In short: as §1

[8] = test system: diabetic neuropathic pain model induced by STZ in rats; conditions: cited from earlier work
PPARγ [9] = target: T1, PPARγ; conditions: cited from earlier work

Inhibition of control specific binding to PPARγ (PPARγ [1]): unable to bind to PPARγ
Structure (SMILES): COc1ccc(S(=O)(=O)N/N=C/c2ccc(C(=O)O)cc2)cc1OC [Compound 10, (E)-4-((2-(3,4-dimethoxyphenylsulfonyl) hydrazono)methyl)benzoic acid]

Plasma stability (in words) [2]: very stable
Structure (SMILES): COc1ccc(S(=O)(=O)N/N=C/c2cccc(C(=O)O)c2)cc1OC [Compound 4, (E)-3-((2-(3,4-dimethoxyphenylsulfonyl) hydrazono)methyl)benzoic acid]

Plasma stability (in words) [2]: unstable
Chemical stability [3]: unstable
Structure (SMILES): COc1ccc(S(=O)(=O)N/N=C/c2ccc(C#N)cc2)cc1OC [Compound 8, (E)-N′-(4-cyanobenzylidene)-3,4-dimethoxybenzenesulfonohydrazide]

Plasma stability (in words) [2]: unstable
Structure (SMILES): COC(=O)c1ccc(/C=N/NS(=O)(=O)c2ccc(OC)c(OC)c2)cc1 [Compound 7, (E)-methyl 4-((2-(3,4-dimethoxyphenylsulfonyl)hydrazono)methyl)benzoate]
Paw withdrawal latency (PWL), after 3 days of treatment ([4]; 50 mg·kg−1 ip): 12.2 ± 0.9 s
Paw withdrawal latency (PWL), after 7 days of treatment ([4]; 50 mg·kg−1 ip): 13.3 ± 0.2 s
Paw withdrawal latency (PWL), before treatment ([4]; four weeks after induction): 8.5 ± 0.2 s
Effect on diabetic neuropathic pain (in words) ([4]; long-term administration, 50 mg·kg−1 ip): reduced diabetic neuropathic pain
Hypoglycemic activity (in words) [5]: promoted hypoglycemic activity only after 7 days of treatment
Blood glucose after single dose [6]: 182.2 ± 22.7 mg/dL
Hypoglycemic activity (in words) [6]: showed hypoglycemic activity
Blood glucose before single dose [6]: 384.0 ± 41.9 mg/dL
Paw withdrawal threshold (PWT), after treatment ([7]; 50 mg·kg−1 ip, long-term administration): 36.7 ± 0.9 g
Paw withdrawal threshold (PWT), before treatment ([7]; four weeks after induction): 24.0 ± 1.4 g

Plasma stability (in words) [2]: unstable
Structure (SMILES): COC(=O)c1ccc(/C=N/N(C)S(=O)(=O)c2ccc(OC)c(OC)c2)cc1 [Compound 6, (E)-methyl 4-((2-(3,4-dimethoxyphenylsulfonyl)-2-methylhydrazono)methyl)benzoate]
Blood glucose after single dose [6]: 255.3 ± 42.2 mg/dL
Hypoglycemic activity (in words) [6]: showed hypoglycemic activity
Blood glucose before single dose [6]: 397.1 ± 38.2 mg/dL

Solubility in DMSO ([6]; dosing vehicle DMSO): partially insoluble in DMSO
Plasma stability (in words) [2]: very stable
Structure (SMILES): COC(=O)c1cccc(/C=N/N(C)S(=O)(=O)c2ccc(OC)c(OC)c2)c1 [Compound 5, (E)-methyl 3-((2-(3,4-dimethoxyphenylsulfonyl)-2-methylhydrazono)methyl)benzoate]

Structure (SMILES): COc1ccc(S(=O)(=O)N(C)/N=C/c2ccc(C#N)cc2)cc1OC [Compound 9, (E)-N′-(4-cyanobenzylidene)-3,4-dimethoxy-N-methylbenzene-sulfonohydrazide]
Glucose levels after 7 days ([8]; 50 mg/kg for 7 days, vehicle 410.0±58.0 mg/dL): 242.4 ± 55.3 mg/dL
Antinociceptive activity ([8]; diabetic neuropathic pain model induced by STZ in rats): antinociceptive agent
Hypoglycemic activity (in words) [6]: did not reduce hyperglycemia
PPARγ activity as described earlier (PPARγ [9]): partial agonist of PPARγ
Plasma stability (in words) [2]: very stable; also recorded: high chemical and plasma stability
